Measured values from PMC10448641 (ACS Omega, 2023).

Test system: WISH cells
Experiment: MTT cytotoxicity assay, WISH normal cells
Assay type: cell-based
Details: read-out: IC50 ± SD, WISH (Normal cells)
In short: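 Cells obtained from the Egyptian National Cancer Institute and grown in RPMI-1640/DMEM with L-glutamine. Seeded at 5 × 10^4 cells/well in triplicate and treated at 0.1, 1, 10 and 100 μg/mL. Viability read by MTT on the second day with absorbance on a microplate reader. IC50 derived against control-group viability, recorded in triplicate, mean ± SD.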

For `COc1cccc2c1C(=O)c1c(O)c3c(c(O)c1C2=O)C[C@@](O)(C(=O)CO)C[C@@H]3O[C@H]1C[C@H](N)[C@H](O)[C@H](C)O1` [Doxorubicin], the IC50 was 56.5 ± 2.7 µM.
